Screening data from PubChem.
PLCb3 inh: human PLC-beta3 inhibitors, primary screen, biochemical, fluorescence | Purified PLC-beta3, fluorogenic substrate | inhibition, % at 12.2 µM | 370,000 compounds, 0.18% hits; in the data active = inhibition above about 11%;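 note: 0% = median of compound wells on plate and 100% = full blocker control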
ADAM17 inh: ADAM17 inhibitors, primary screen, biochemical, QFRET; Disintegrin and metalloproteinase domain-containing protein 17 (Homo sapiens), P78536; recombinant ADAM17, EDANS/DABCYL FRET peptide cleavage; inhibition, % at 6.95 µM; 370,000 compounds, 0.83% hits; AID 720648, 2013;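 active = inhibition above the mean of compounds lying between control limits plus 3 SD, set per campaign, cut at about 8.5% in these data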;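 note: 0% = DMSO-only wells as the low control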
Tn6 DDE FP: inhibitors of Tn6 peptide binding to fibrin DD(E), primary screen, biochemical, fluorescence polarization, human fibrin, Tn6 probe | inhibition, % at 8.3 µM | Fibrinogen beta chain (Homo sapiens), P02675 | 370,000 compounds, 0.21% hits | Fibrin DD(E) TRITC-Tn6 fluorescence polarization displacement;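 active = inhibition above a per-campaign cutoff: mean of compounds within control limits plus 3 SD, cut at about 15% in these data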;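 note: 0% = median of all compound wells on the plate and 100% = blocking peptide control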
Target sequence (P02675 whole entry, looked up): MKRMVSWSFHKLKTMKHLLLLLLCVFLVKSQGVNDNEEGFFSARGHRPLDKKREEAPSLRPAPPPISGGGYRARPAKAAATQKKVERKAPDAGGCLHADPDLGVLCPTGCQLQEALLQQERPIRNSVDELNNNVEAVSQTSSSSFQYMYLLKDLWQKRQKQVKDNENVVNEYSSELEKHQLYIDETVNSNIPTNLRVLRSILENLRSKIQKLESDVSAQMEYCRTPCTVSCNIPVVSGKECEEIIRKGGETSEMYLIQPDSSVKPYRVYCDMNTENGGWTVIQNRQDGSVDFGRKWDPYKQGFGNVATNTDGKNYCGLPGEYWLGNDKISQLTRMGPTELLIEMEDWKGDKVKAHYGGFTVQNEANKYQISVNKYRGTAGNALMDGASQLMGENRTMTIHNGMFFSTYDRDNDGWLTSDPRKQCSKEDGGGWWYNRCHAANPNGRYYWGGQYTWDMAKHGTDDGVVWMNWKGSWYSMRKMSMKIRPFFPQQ
PLCg1 inh: PLC-gamma1 enzyme inhibitors, primary screen, biochemical, fluorescence, purified enzyme | inhibition, % at 12.2 µM | fluorogenic substrate | 370,000 compounds, 0.84% hits
ADAM10 inh: human ADAM10 inhibitors, primary screen, biochemical, QFRET, HTS; Disintegrin and metalloproteinase domain-containing protein 10 (Homo sapiens), O14672; recombinant ADAM10, EDANS/DABCYL FRET peptide cleavage, 3 h; inhibition, % at 7 µM; 370,000 compounds, 0.62% hits; AID 720582, 2013;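 active = inhibition above a per-campaign cutoff equal to the mean of compounds falling between control-based bounds plus 3 SD, cut at about 20% in these data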;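 note: 0% = DMSO wells while the 100% control is not disclosed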
DDE Tn7 FP inh: inhibitors of Tn7 peptide binding to fibrin DD(E), primary screen, biochemical, fluorescence polarization, human fibrin, Tn7 probe; Fibrinogen beta chain (Homo sapiens), P02675; FP displacement of FITC-Tn7 peptide from fibrin DD(E); 0% = median of compound wells per plate; inhibition, % at 8.3 µM; 370,000 compounds, 0.13% hits; AID 720508, 2013;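 active = inhibition above the mean of compounds falling within the control limits plus 3 SD of them, cut at about 14% in these data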;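 note: 0% = plate median of compound wells and 100% = 10 µM Aha-Tn7 peptide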
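Also added: labelled Tn7 tracer, 0.1 µM; Assay system: human fibrin DD(E) protein; Amount: 2 µM fibrin DD(E); Schedule: 10 min compound pre-incubation, 3 h probe incubation at room temperature; Repeats: one replicate per compound; Read-out basis: percent inhibition; Measured by: fluorescence polarization of the labelled Tn7 tracer.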
PLCgamma1 ctr: PLC-gamma1 enzyme inhibitors, counter-screen for PLC-beta3 inhibitor project, biochemical, fluorescence | shares compounds with PLCg1 inh | purified PLC-gamma1, fluorogenic substrate | inhibition, % at 12.3 µM | 3,300 compounds, 3.1% hits | AID 743258, 2014
PLCbeta3 conf: PLC-beta3 inhibitor confirmation, biochemical, fluorescence, purified enzyme | shares compounds with PLCg1 inh | fluorogenic substrate fluorescence | inhibition, % at 12.3 µM | 3,300 compounds, 1% hits | AID 743261, 2014; in the data active = inhibition above about 11%
Numbers without * were called inactive; / = no result shown. The list is not random: actives were taken first. Their share in the collection is about 2.3%. Cut-off read from the data, not from the text of the source, unless noted: active = inhibition above about 9.5%; inactive = the rest.

SMILES | PLCb3 inh | ADAM17 inh | Tn6 DDE FP | PLCg1 inh | ADAM10 inh | DDE Tn7 FP inh | PLCgamma1 ctr | PLCbeta3 conf
COC(=O)[C@]12C[C@H](CC(=O)N3CCSCC3)C(=O)N(Cc3cccc4ccccc34)C1=C[C@H](C1CCCC1)O[C@@H]2C | 4 | 7 | 10 | 8 | 19 | -14 | / | /
O=C(O)/C=C/C(=O)NCCc1ccccc1 | 4 | 4 | -5 | 10* | 1 | -4 | -2 | 2
CCc1c(N)nc(N)nc1Nc1ccccc1Cl | 11* | 6 | -1 | 11* | 5 | -2 | -20 | -2
O=C(N/N=C/c1sc(=O)[nH]c1-[n+]1ccccc1)c1ccccc1[O-] | -1 | 3 | -3 | 2 | 5 | -3 | / | /
Cc1cc(NC(=O)c2ccc3c(c2)OCO3)ccc1NC(=O)c1ccccc1 | 12* | -1 | -8 | 4 | -3 | 2 | -6 | 15*
CC(C)(C)CSc1nnc(-c2cccnc2)n1Cc1ccccc1 | 2 | -1 | 6 | 2 | 0 | 7 | / | /
CCCCn1c(=O)c(F)cn(Cc2ccc(OC)c([N+](=O)[O-])c2)c1=O | 3 | 1 | 10 | 4 | -5 | 4 | / | /
Clc1ccc(OCCOCCN2CCCCC2)c(Br)c1 | 5 | 6 | -1 | 11* | 6 | -5 | -8 | 1
N/C(=N\OC(=O)c1ccccc1Cl)c1ccncc1 | -2 | 3 | 4 | 10* | 7 | -6 | -2 | -3
CCOC(=O)C1(Cc2cccc(Cl)c2)CCCN(C(=O)CCOC)C1 (centres undefined) | 2 | -2 | 8 | 2 | 0 | 9 | / | /
CC(C)CNC(=O)OCc1cn(Cc2ccccc2Cl)nn1 | 1 | 0 | -5 | 2 | -4 | 5 | / | /
COc1ccc(OC)c(S(=O)(=O)N2CCCCC2C(=O)N2CCN(c3ccc(F)cc3)CC2)c1 (centres undefined) | 3 | 0 | 2 | 3 | 1 | -1 | / | /
COc1ccc(NC(=O)CN2CCC(C)CC2)cc1 | 9 | 4 | -4 | 12* | 2 | 9 | -6 | -2
COC(=O)c1sc(N)c(C(=O)OC)c1CSc1nnnn1C | 0 | 2 | -2 | 9.9* | 18 | 0 | -3 | 2
COc1ccc(CNCC#Cc2ccccc2)c(OC)c1 | -9 | -2 | -2 | -3 | -1 | 1 | / | /
COC(=O)COc1ccc(S(=O)(=O)NCc2ccco2)cc1Cl | 10 | -1 | -4 | 11* | 5 | -6 | -3 | -6
O=C(CN1CCN(S(=O)(=O)c2ccc(F)cc2)CC1)Nc1ccccc1C(=O)NC1CC1 | -5 | -4 | -1 | 1 | -1 | 0 | / | /
COC(=O)[C@]12C[C@H](CC(=O)NCCC(C)C)C(=O)N(Cc3ccc4c(c3)OCO4)C1=C[C@H](C(C)C)O[C@@H]2C1CC1 | 0 | 5 | -3 | 0 | 14 | 7 | / | /
O=C(O)c1ccc(-n2c(-c3cc(-c4ccco4)[nH]n3)n[nH]c2=S)cc1 | 9 | 3 | 9 | 31* | -2 | -1 | 23* | 10
Cc1ccccc1C1NC(c2ccccc2C)C([N+](=O)[O-])C(C)(C)C1[N+](=O)[O-] (centres undefined) | -5 | 1 | 6 | 4 | -1 | -6 | / | /
CCN(CC)C(=O)CSc1nc2ccccc2c(=O)n1-c1cccc(OC)c1 | 4 | -1 | -4 | 10* | 1 | -5 | -8 | -3
Cc1cccc(OCc2nc(-c3cccnc3)no2)c1 | 6 | 2 | -8 | 6 | 5 | 3 | / | /
CCc1nnc(NC(=O)CCC(=O)N2CCN(CCOc3ccc(C)cc3)CC2)s1 | 14* | 4 | 3 | 6 | 8 | 0 | -6 | -4
COc1ccc(-n2c(SCC(=O)N/N=C(/C)c3cccc(O)c3)nc3ccccc3c2=O)cc1 | 2 | -2 | 9 | -2 | 4 | -5 | / | /
O=C(O)c1ccc(NC(=O)c2ccc3c(c2)C(=O)N(c2ccccc2)C3=O)cc1 | -6 | -1 | 0 | -10 | 1 | 1 | / | /
SMILES | PLCb3 inh | ADAM17 inh | Tn6 DDE FP | PLCg1 inh | ADAM10 inh | DDE Tn7 FP inh | PLCgamma1 ctr | PLCbeta3 conf
CC(=O)Nc1cccc(C(=O)OC(C)C(=O)NCc2ccc3c(c2)OCO3)c1 (centres undefined) | -8 | -5 | 0 | 9.9* | -6 | 8 | 4 | 6
O=C(Nc1cccc(Cl)c1)C1C2CCC3C(CCC21)C3(Cl)Cl (centres undefined) | 5 | 7 | -6 | 0 | 14 | -11 | / | /
CC(=O)Nc1cccc(NC(=O)c2cc3ccccc3o2)c1 | 3 | 4 | -3 | 9.7* | 7 | 1 | -7 | -3
COC(=O)c1ccccc1NC(=O)CN(c1ccc(OC)cc1)S(C)(=O)=O | 14* | 4 | 5 | 4 | 8 | -4 | -4 | -1
COc1cc(OC)c(C(=O)Oc2ccc3c(c2)OCO3)cc1OC | 4 | 8 | 3 | 11* | 13 | -3 | 8 | 3
CC(C)(C)N1Cc2nnn(CC3CCCCC3)c2-c2ccccc2S1(=O)=O | 4 | 4 | 3 | 1 | 11 | -4 | / | /
Cc1cc(C)nc(SCc2ccc(C(=O)N/N=C/c3cccc(O)c3O)cc2)n1 | -5 | 5 | -30 | -7 | 19 | 2 | / | /
Cc1ccc(Cn2cccc2C2=NC(C)CO2)cc1 (centres undefined) | 10 | 5 | -1 | 11* | 11 | -5 | 0 | -8
CN(CCNC(=O)C1CCN(S(=O)(=O)c2cnc[nH]2)CC1)Cc1ccccc1 | 1 | -4 | 6 | 12* | 0 | 6 | 8 | 9
Cc1nn(C(C)C(=O)N2CCOCC2)c(C)c1[N+](=O)[O-] (centres undefined) | 3 | 1 | 2 | 11* | 3 | -7 | -4 | -10
